From article PMC7557569 (RSC Medicinal Chemistry, 2020)

Tests used:
EphA3 = target: T1, EphA3 (Homo sapiens, UniProt P29320); conditions: EphA3, DSF; first generation inhibitors; ref 8d; cited from earlier work
T1 sequence (P29320 21-983): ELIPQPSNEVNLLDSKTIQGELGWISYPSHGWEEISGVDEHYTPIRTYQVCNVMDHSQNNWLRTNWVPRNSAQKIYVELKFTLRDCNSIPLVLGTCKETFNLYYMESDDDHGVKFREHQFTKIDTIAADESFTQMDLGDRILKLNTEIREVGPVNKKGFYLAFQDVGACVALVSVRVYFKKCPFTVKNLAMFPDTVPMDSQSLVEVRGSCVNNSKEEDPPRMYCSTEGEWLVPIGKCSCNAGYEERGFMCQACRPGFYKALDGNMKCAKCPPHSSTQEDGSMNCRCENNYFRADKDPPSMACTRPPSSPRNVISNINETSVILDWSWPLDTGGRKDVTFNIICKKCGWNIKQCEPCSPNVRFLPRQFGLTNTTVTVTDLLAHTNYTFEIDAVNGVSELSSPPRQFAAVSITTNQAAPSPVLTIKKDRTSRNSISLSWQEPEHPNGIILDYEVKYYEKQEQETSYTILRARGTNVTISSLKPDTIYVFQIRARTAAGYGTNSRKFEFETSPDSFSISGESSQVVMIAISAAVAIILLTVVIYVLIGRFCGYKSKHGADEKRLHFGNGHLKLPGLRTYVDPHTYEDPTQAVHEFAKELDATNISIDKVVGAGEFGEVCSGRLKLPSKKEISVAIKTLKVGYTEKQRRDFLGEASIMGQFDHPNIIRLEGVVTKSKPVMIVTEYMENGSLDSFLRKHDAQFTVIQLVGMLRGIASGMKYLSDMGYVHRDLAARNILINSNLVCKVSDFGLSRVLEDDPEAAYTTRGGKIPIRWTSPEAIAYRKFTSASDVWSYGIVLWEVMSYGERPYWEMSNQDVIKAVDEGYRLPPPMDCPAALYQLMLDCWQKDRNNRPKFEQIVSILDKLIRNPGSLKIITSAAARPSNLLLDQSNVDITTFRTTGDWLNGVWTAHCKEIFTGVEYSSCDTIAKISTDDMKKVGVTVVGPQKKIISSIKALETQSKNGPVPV

[1] = tested on: human umbilical vein endothelial cells (HUVEC); conditions: HUVEC tube formation; previously developed inhibitors; cited from earlier work
K-562 cell line = assay: NCI-60 cancer cell line panel, growth inhibition; assay type: cell-based; conditions: Homo sapiens, K562
RI-1 cell line xenograft = assay: Mouse xenograft model with the ABC DLBCL RI-1 cell line; assay type: in vivo; conditions: NOD-Scid mice, RI-1 xenograft; for tolerability / general toxicity and body weight: 100 mg kg^-1 IP
Outline: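 NOD-Scid mice were inoculated subcutaneously with RI-1 ABC-DLBCL cells (15 × 10^6). They were split into groups of n = 4 given test compound at 100 mg kg−1 IP once every 5 days, or control vehicle. Tumor volume (mm3) and body weight were followed to day 15.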

Structure (SMILES) | Thermal shift (ΔTm) (EphA3) [°C] | inhibition of total branching points [1] [%] | inhibition of total loops [1] [%] | inhibition of tube length [1] [%] | GI50 (K-562 cell line) [nM] | tolerability / general toxicity and body weight (RI-1 cell line xenograft) | xenograft tumor size versus control group (RI-1 cell line xenograft; 100 mg kg^-1 IP once every 5 days, day 15)
Cc1ccc(O)cc1-n1c(N)c(C(N)=O)c2nc3ccccc3nc21 [Compound 1] | 11.2 | 23 | 21 | 9 |  |  | 
NC(=O)c1c(N)n(-c2ccc(NC(=O)Nc3cccc(C(F)(F)F)c3)cc2)c2nc3ccccc3nc12 [Compound 2] |  | 9 | 13 | 5 |  |  | 
Cc1ccc(-n2nc(C(C)(C)C)cc2NC(=O)Nc2ccc(-n3c(N)c(C(N)=O)c4nc5ccccc5nc43)cc2)cc1 [Compound 8a] |  |  |  |  | 31 | very toxic already after the first dose | 
CC(C)(C)c1cc(NC(=O)Nc2ccc(-n3c(N)c(C(N)=O)c4nc5ccccc5nc43)cc2)n(-c2ccc3ncccc3c2)n1 [Compound 8b] |  |  |  |  | < 10 | well tolerated with no general toxicity or body-weight loss | three times smaller
